From ChEMBL document CHEMBL2016473, “Synthesis of new opioid derivatives with a propellane skeleton and their pharmacology. Part 2: Propellane derivatives with an amide side chain” (Bioorg Med Chem Lett, 2012)

How the values were obtained:
[1] = biological target: Delta-type opioid receptor (Mus musculus, UniProt P32300); test: Displacement of [3H]DPDPE from delta opioid receptor in mouse whole brain without cerebellum
How it was run: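 Competitive binding against [3H]DPDPE as the delta radioligand, on membranes from mouse whole brain with the cerebellum removed. Run in duplicate, with results reported as Ki.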

[2] = Selectivity ratio of Ki for mouse delta opioid receptor to Ki for guinea pig kappa opioid receptor
Mu-type opioid receptor = Mu-type opioid receptor (Mus musculus, UniProt P42866); test: Displacement of [3H]DAMGO from mu opioid receptor in mouse whole brain without cerebellum
How it was run: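 Competitive binding against [3H]DAMGO as the mu radioligand, on membranes from mouse whole brain with the cerebellum removed. Run in duplicate, with results reported as Ki.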

[3] = Selectivity ratio of Ki for mouse mu opioid receptor to Ki for guinea pig kappa opioid receptor
[4] = biological target: Kappa-type opioid receptor (Cavia porcellus, UniProt P41144); test: Displacement of [3H]U69593 from kappa opioid receptor in guinea pig cerebellum
How it was run: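 Competitive binding against [3H]U-69,593 as the kappa radioligand, on guinea pig cerebellum membranes. Run in duplicate, with results reported as Ki.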

Mu-type opioid receptor, sequence (P42866 whole entry): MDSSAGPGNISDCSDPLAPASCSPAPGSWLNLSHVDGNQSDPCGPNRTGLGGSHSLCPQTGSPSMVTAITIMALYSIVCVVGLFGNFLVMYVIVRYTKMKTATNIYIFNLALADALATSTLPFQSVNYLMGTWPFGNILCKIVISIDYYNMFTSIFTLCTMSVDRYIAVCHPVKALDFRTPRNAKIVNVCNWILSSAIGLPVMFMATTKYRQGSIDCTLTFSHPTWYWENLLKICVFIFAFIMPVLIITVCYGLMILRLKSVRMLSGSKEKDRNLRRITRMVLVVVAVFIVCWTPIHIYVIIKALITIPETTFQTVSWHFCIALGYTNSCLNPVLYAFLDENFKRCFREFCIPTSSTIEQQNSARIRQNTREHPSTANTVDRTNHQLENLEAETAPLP
Kappa-type opioid receptor, sequence (P41144 whole entry): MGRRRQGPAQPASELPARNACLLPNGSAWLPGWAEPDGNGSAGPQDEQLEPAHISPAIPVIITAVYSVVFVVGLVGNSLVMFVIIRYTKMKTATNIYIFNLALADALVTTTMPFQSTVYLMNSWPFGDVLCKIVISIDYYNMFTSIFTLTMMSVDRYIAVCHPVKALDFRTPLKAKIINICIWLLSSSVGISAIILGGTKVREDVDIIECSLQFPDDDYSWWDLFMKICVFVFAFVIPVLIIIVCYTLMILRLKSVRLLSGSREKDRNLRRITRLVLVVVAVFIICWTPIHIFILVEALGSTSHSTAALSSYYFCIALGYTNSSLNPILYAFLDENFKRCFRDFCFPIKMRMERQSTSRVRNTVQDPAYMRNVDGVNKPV
Delta-type opioid receptor, sequence (P32300 whole entry, looked up): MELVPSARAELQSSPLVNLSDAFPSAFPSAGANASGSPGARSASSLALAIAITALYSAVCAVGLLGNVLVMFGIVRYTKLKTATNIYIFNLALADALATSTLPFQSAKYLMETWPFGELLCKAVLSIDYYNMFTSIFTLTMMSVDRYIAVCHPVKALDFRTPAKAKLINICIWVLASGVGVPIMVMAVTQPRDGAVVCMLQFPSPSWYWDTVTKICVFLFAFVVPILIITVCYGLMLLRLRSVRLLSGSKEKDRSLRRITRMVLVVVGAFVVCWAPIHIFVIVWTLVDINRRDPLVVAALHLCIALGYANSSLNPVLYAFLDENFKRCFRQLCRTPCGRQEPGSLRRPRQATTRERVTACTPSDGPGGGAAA

Structure (SMILES) | Ki [1] [nM] | Ratio Ki [2] | Ki (Mu-type opioid receptor) [nM] | Ratio Ki [3] | Ki [4] [nM]
O=C(NCCc1ccccc1)C1=CCC23CCN(CC4CC4)CC2(C1)Cc1ccc(O)cc13 (stereo not given) | 412 | 1.63 | 35.9 | 0.14 | 253
O=C(Nc1ccccc1)[C@H]1CCC23CCN(CC4CC4)CC2(Cc2ccc(O)cc23)C1 (stereo not given in full) | 207 | 1.92 | 80.8 | 0.75 | 108
O=C(NCc1ccccc1)[C@H]1CCC23CCN(CC4CC4)CC2(Cc2ccc(O)cc23)C1 (stereo not given in full) | > 1000 |  | 112 |  | > 1000
O=C(Nc1ccccc1)C1=CCC23CCN(CC4CC4)CC2(C1)Cc1ccc(O)cc13 (stereo not given) | 192 | 4.11 | 12.4 | 0.27 | 46.7
O=C(NCCc1ccccc1)[C@H]1CCC23CCN(CC4CC4)CC2(Cc2ccc(O)cc23)C1 (stereo not given in full) | > 1000 |  | 453 | 0.71 | 641
CN(C(=O)/C=C/c1ccoc1)[C@@H]1CCC23Cc4ccc(O)cc4C2(CCN(CC2CC2)C3)C1 (stereo not given in full) | 121 | 35.3 | 12.2 | 3.56 | 3.43
O=C(NCCc1ccccc1)[C@@H]1CCC23CCN(CC4CC4)CC2(Cc2ccc(O)cc23)C1 (stereo not given in full) | > 1000 |  | 54.1 | 0.32 | 169
O=C(NCc1ccccc1)[C@@H]1CCC23CCN(CC4CC4)CC2(Cc2ccc(O)cc23)C1 (stereo not given in full) | > 1000 |  | 106 | 5.52 | 19.2
O=C(Nc1ccccc1)[C@@H]1CCC23CCN(CC4CC4)CC2(Cc2ccc(O)cc23)C1 (stereo not given in full) | 282 | 21 | 79.7 | 5.95 | 13.4
O=C(NCc1ccccc1)C1=CCC23CCN(CC4CC4)CC2(C1)Cc1ccc(O)cc13 (stereo not given) | 298 | 4.1 | 33.9 | 0.47 | 72.7
CN(C(=O)CCc1ccccc1)[C@@H]1CCC23Cc4ccc(O)cc4C2(CCN(CC2CC2)C3)C1 (stereo not given in full) | 65.2 | 3.98 | 31.9 | 1.95 | 16.4
CN(C(=O)CCc1ccccc1)[C@H]1CCC23Cc4ccc(O)cc4C2(CCN(CC2CC2)C3)C1 (stereo not given in full) | 44.3 | 6.24 | 1.23 | 0.17 | 7.1
CN(C(=O)/C=C/c1ccoc1)[C@H]1CCC23Cc4ccc(O)cc4C2(CCN(CC2CC2)C3)C1 (stereo not given in full) | 35 | 42.2 | 2.2 | 2.65 | 0.83
